One test deals with Streptococcus pneumoniae. Description: In vitro antimicrobial activity against Streptococcus pneumoniae. It is filed as functional.
The next test has as its system Staphylococcus aureus. Description: In vitro antimicrobial activity against Staphylococcus aureus X1. It counts as functional.
In test [1] the test system is Streptococcus pyogenes. Put plainly: Antimicrobial activity against Streptococcus pyogenes C203. It counts as functional.
The subject of test [2] is Streptococcus pyogenes. Description: In vitro antimicrobial activity against Streptococcus pyogenes C203. It is filed as functional.
Test [3] deals with Staphylococcus epidermidis. Put plainly: In vitro antimicrobial activity against Staphylococcus epidermidis EPI1. It is filed as functional.
The test system of the next test is Haemophilus influenzae. Put plainly: In vitro antimicrobial activity against Haemophilus influenzae. It counts as functional.
In test [4] the test system is Streptococcus pyogenes. Put plainly: In vivo effective dose against experimental infections in rodent caused by Streptococcus pyogenes C203 when administered sc. It counts as functional.
A further test relates to Enterococcus faecium. Description: In vitro antimicrobial activity against Streptococcus faecium X66. It counts as functional, streptococcus fae-cium.
Test [5] has as its system Streptococcus pyogenes. Description: Effective dose against Streptococcus pyogenes C203 when administered sc. It is filed as functional. In a few lines: (§1)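 Mouse protection test: infected mice were dosed twice, at 1 and 5 h postinfection, either subcutaneously or orally. […] The result is expressed as ED50 in mg/kg × 2.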
The test system of test [6] is Streptococcus pyogenes. Put plainly: Activity against Streptococcus pyogenes C203 when administered sc. It is filed as functional. In a few lines:
as §1

The subject of test [7] is Streptococcus pyogenes. Description: Activity against Streptococcus pyogenes C203 when administered orally. The settings on record: po. It counts as functional. Put shortly:
as §1

Test [8] concerns Mus musculus. Description: Peripheral plasma levels in mice after oral administration of 50 mg/kg dose for 4 hr. The arrangement: dose 50 mg/kg. It counts as functional, organism-based. Put shortly:
(§2)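 Mice were given the compound orally and sampled for peripheral plasma at each time point. Plasma was assayed microbiologically against Micrococcus luteus seeded in Antibiotic Medium 1. Inhibition zone sizes were read, and concentrations were calculated from each compound's own standard curve. Each value is the mean of five mice per time point.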

Test [9] has as its system Mus musculus. Put plainly: Peripheral plasma levels in mice after oral administration of 50 mg/kg dose for 1 hr. It counts as functional, organism-based. The arrangement: dose 50 mg/kg. In a few lines:
as §2

Test [10] concerns Streptococcus pyogenes. Description: In vivo effective dose against experimental infections in rodent caused by Streptococcus pyogenes C203 when administered orally. It is filed as functional. As to conditions: po.
Test [11] deals with Mus musculus. Put plainly: Peripheral plasma levels in mice after oral administration of 50 mg/kg dose for 2 hr. It counts as functional, organism-based. The arrangement: dose 50 mg/kg. In a few lines:
as §2

Test [12] has as its system Rattus norvegicus. Put plainly: Peripheral plasma levels in rats after oral administration of 100 mg/kg dose for 4 hr. It counts as functional, organism-based. The arrangement: dose 100 mg/kg. Put shortly: (§3)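 Rats received 100 mg/kg orally and were sampled for peripheral plasma. Concentrations were measured by Micrococcus luteus agar-diffusion microbiological assay in Antibiotic Medium 1, with zone sizes converted using the standard curve for the appropriate compound. Each value is the average of three rats per time point.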

In test [13] the test system is Rattus norvegicus. Description: Peripheral plasma levels in rats after oral administration of 100 mg/kg dose for 2 hr. It is filed as functional, organism-based. The arrangement: dose 100 mg/kg. Put shortly: as §3
For test [14], the system named is Rattus norvegicus. Description: Peripheral plasma levels in rats after oral administration of 100 mg/kg dose for 1 hr. It is filed as functional, organism-based. The arrangement: dose 100 mg/kg. In a few lines:
as §3

Test [15] has as its system Mus musculus. Description: Peripheral plasma levels in mice after oral administration of 50 mg/kg dose for 0.5 hr. It counts as functional, organism-based. The arrangement: dose 50 mg/kg. In a few lines:
as §2

For test [16], the system named is Rattus norvegicus. Put plainly: Peripheral plasma levels in rats after oral administration of 100 mg/kg dose for 0.25 hr. It is filed as functional, organism-based. The arrangement: dose 100 mg/kg. Put shortly: as §3
The subject of test [17] is Rattus norvegicus. Put plainly: Peripheral plasma levels in rats after oral administration of 100 mg/kg dose for 0.5 hr. The arrangement: dose 100 mg/kg. It counts as functional, organism-based. In a few lines: as §3
Test [18] deals with Mus musculus. Put plainly: Peripheral plasma levels in mice after oral administration of 50 mg/kg dose for 0.25 hr. The arrangement: dose 50 mg/kg. It counts as functional, organism-based. In a few lines: as §2

This note sets out measurements from ChEMBL document CHEMBL1124186, “Synthesis and evaluation of tylosin-related macrolides modified at the aldehyde function: a new series of orally effective antibiotics” (1988).

Values after ≈ are worked out from the molar mass of the structure shown. Where only a bound is given, the exact number is not on record here.

In general, ED50 refers to the midpoint of the dose-response relation. A low value points to an effect at a small dose.

As for `CC[C@H]1OC(=O)C[C@@H](O)[C@H](C)[C@@H](O[C@@H]2O[C@H](C)[C@@H](O[C@H]3C[C@@](C)(O)[C@@H](O)[C@H](C)O3)[C@H](N(C)C)[C@H]2O)[C@@H](C)C[C@@H](C)C(=O)/C=C/C(C)=C/[C@@H]1CO[C@@H]1O[C@H](C)[C@@H](O)[C@@H](O)[C@H]1OC` [DEFORMYLMACROCIN], the MIC was 64 µg/mL (≈ 73.2 µM) against Streptococcus pneumoniae; 2 µg/mL (≈ 2.29 µM) against Staphylococcus aureus; 2 µg/mL (≈ 2.29 µM) against Streptococcus pyogenes [1]; 2 µg/mL (≈ 2.29 µM) in the test on Streptococcus pyogenes [2]; 2 µg/mL (≈ 2.29 µM) in test [3]; over 128 µg/mL with Haemophilus influenzae. Further, in the test with Enterococcus faecium, the MIC amounted to 128 µg/mL (≈ 146 µM). The ED50 with Streptococcus pyogenes [4] and in the test on Streptococcus pyogenes [5] was over 10 mg/kg in each case.
`CC[C@H]1OC(=O)C[C@@H](O)[C@H](C)[C@@H](O[C@@H]2O[C@H](C)[C@@H](OC(C)=O)[C@H](N(C)C)[C@H]2OC(C)=O)[C@@H](CCOc2ccccc2)C[C@@H](C)C(=O)/C=C/C(C)=C/[C@@H]1CO[C@@H]1O[C@H](C)[C@@H](O)[C@@H](OC)[C@H]1OC`: the ED50 with Streptococcus pyogenes [6] turned out to be 2.9 mg/kg; in the test with Streptococcus pyogenes [7], 16 mg/kg. The MIC with Streptococcus pyogenes [1] is 0.5 µg/mL (≈ 0.535 µM).
Regarding `CC[C@H]1OC(=O)C[C@@H](O)[C@H](C)[C@@H](O[C@@H]2O[C@H](C)[C@@H](O)[C@H](N(C)C)[C@H]2O)[C@@H](CCF)C[C@@H](C)C(=O)/C=C/C(C)=C/[C@@H]1CO[C@@H]1O[C@H](C)[C@@H](O)[C@@H](OC)[C@H]1OC`, the Concentration in the test on Mus musculus [8] stood at 0.1 µg/mL; with Mus musculus [9] it was 0.2 µg/mL; in the test on Mus musculus [11], 0.4 µg/mL; in the test on Rattus norvegicus [12], 1.5 µg/mL; in the test with Rattus norvegicus [13] it was 1.9 µg/mL; with Rattus norvegicus [14] it was 0.1 µg/mL. Besides, the Concentration was under 0.1 µg/mL in the test with Mus musculus [15], 0.3 µg/mL in the test with Rattus norvegicus [16], 0.5 µg/mL with Rattus norvegicus [17] and under 0.1 µg/mL in the test on Mus musculus [18]. In addition, the MIC amounted to 2 µg/mL (≈ 2.58 µM) against Streptococcus pneumoniae; 0.25 µg/mL (≈ 0.322 µM) with Staphylococcus aureus; 0.25 µg/mL (≈ 0.322 µM) against Streptococcus pyogenes [2]; 0.12 µg/mL (≈ 0.155 µM) in test [3]; 16 µg/mL (≈ 20.6 µM) with Haemophilus influenzae; 8 µg/mL (≈ 10.3 µM) against Enterococcus faecium. Further, the figures for the ED50 with Streptococcus pyogenes [10] and with Streptococcus pyogenes [4] were 8 mg/kg and 5 mg/kg, respectively.
On to `CC[C@H]1OC(=O)C[C@@H](O)[C@H](C)[C@@H](O[C@@H]2O[C@H](C)[C@@H](O)[C@H](N(C)C)[C@H]2OC(C)=O)[C@@H](CCOc2ccccc2)C[C@@H](C)C(=O)/C=C/C(C)=C/[C@@H]1CO[C@@H]1O[C@H](C)[C@@H](O)[C@@H](OC)[C@H]1OC`, for which the 50% effective dose (ED50) in the test on Streptococcus pyogenes [6] turned out to be 1 mg/kg; in the test on Streptococcus pyogenes [7], 9 mg/kg. Also, in the test on Streptococcus pyogenes [1], the MIC was 1 µg/mL (≈ 1.12 µM).
